The term IC50 denotes the point on the concentration scale where inhibition reaches its midpoint. High values mean lower potency, low ones higher potency. What is called Papp B→A is the apparent permeability from the basolateral to the apical side of a cell layer. For orientation: Papp A→B means the apparent permeability from the apical to the basolateral side of a cell layer. As usually defined, the inhibition is the change of the read-out against control, counted positive when it falls. As usually defined, the Kp is the ratio of the level in a tissue or fluid to that in plasma or blood.

Results on 24 compounds are retold here after ChEMBL document CHEMBL1156006, “Potent and cellularly active 4-aminoimidazole inhibitors of cyclin-dependent kinase 5/p25 for the treatment of Alzheimer's disease” (Bioorg Med Chem Lett, 2009).

Structures are written as SMILES.

Data set [1] has as its target T1, Cyclin-dependent kinase 5/CDK5 activator 1 (Homo sapiens, UniProt Q00535). The data set can be described thus: Inhibition of CDK5/p25 by scintillation proximity assay. The format is protein-complex assay. (In a scintillation proximity assay essentially only radioactivity close to the scintillant gives light.)
Data set [2] in a line: Selectivity ratio, IC50 for CDK2/cyclin E over IC50 for CDK5/p25.
In data set [3] the target is T1, Cyclin-dependent kinase 5/CDK5 activator 1. The data set can be described thus: Inhibition of human CDK5/p25 expressed in CHO cells after 2 hrs by whole cell assay. The format is cell-based. In outline: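 The cell line carries doxycycline-regulated CDK5, p25 and tau transgenes and was kept uninduced in doxycycline medium. Expression was induced by removing doxycycline for 24 h. Cells were then treated with compound for 2 h and lysed. Phosphorylated tau was measured in detergent-soluble extracts by AlphaLISA.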

Data set [4] is described as follows: Apparent permeability from basolateral to apical side in human Caco-2 cells. In general terms: Passage across Caco-2 layers is used to estimate intestinal permeability.
The nature of data set [5]: Apparent permeability from apical to basolateral side in human Caco-2 cells.
The target in data set [6] is Glycogen synthase kinase-3 beta (Homo sapiens) (UniProt P49841). Kind of data set: Inhibition of GSK3-beta at 10 uM by scintillation proximity assay. In outline:
(§1)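 Single-concentration profiling by scintillation proximity assay across a 20-kinase panel, including AMPK, GSK3b, MAPK1 and PHK. Compound was tested at 10, with ATP at the Km of each kinase.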

Data set [7] concerns the target Dual specificity protein kinase CLK1 (Homo sapiens) (UniProt P49759). The data set can be described thus: Inhibition of CLK1 at 10 uM by scintillation proximity assay.
The target is the same in data set [8]. Kind of data set: Inhibition of CLK1 at 1 uM by scintillation proximity assay.
The target in data set [9] is Glycogen synthase kinase-3 beta (Homo sapiens) (UniProt P49841). Kind of data set: Inhibition of GSK3-beta at 1 uM by scintillation proximity assay.
Chain of Glycogen synthase kinase-3 beta (Homo sapiens) (P49841 whole entry, looked up): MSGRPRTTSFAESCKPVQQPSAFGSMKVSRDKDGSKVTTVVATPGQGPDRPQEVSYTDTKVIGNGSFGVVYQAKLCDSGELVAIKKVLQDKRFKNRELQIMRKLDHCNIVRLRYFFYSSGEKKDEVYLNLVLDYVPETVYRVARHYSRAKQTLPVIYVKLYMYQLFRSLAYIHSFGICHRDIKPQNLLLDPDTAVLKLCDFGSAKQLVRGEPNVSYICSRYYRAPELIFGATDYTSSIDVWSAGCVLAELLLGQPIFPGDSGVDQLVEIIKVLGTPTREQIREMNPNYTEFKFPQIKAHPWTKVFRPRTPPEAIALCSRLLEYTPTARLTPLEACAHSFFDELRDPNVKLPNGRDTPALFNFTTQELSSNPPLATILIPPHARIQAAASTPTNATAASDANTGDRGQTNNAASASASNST
For data set [10], the target named is Mitogen-activated protein kinase 1 (Homo sapiens) (UniProt P28482). Kind of data set: Inhibition of MAPK1/ERK2 at 10 uM by scintillation proximity assay. The method in brief: as §1
Chain of Mitogen-activated protein kinase 1 (Homo sapiens) (P28482 whole entry): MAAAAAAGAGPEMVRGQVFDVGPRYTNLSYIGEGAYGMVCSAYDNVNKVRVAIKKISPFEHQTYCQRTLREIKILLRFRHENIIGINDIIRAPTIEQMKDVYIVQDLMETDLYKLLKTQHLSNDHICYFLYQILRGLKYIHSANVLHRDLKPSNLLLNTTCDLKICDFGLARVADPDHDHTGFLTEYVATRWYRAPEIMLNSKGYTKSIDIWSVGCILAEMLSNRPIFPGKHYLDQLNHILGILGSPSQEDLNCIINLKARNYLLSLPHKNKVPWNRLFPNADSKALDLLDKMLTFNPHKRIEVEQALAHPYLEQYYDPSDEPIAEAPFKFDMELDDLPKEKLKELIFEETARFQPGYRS
Data set [11] has the same target. Kind of data set: Inhibition of MAPK1/ERK2 at 1 uM by scintillation proximity assay.
Data set [12] concerns the target Casein kinase I isoform delta (Homo sapiens) (UniProt P48730). The data set can be described thus: Inhibition of CK1delta at 10 uM by scintillation proximity assay.
The target is the same in data set [13]. Kind of data set: Inhibition of CK1delta at 1 uM by scintillation proximity assay.
Data set [14] concerns the target T2, Cyclin-dependent kinase 2/cyclin A (Homo sapiens) (UniProt P24941+P20248+P78396). Kind of data set: Inhibition of CDK2/cyclin A at 10 uM by scintillation proximity assay. Format: protein-complex assay.
Data set [15] has as its target T2, Cyclin-dependent kinase 2/cyclin A (Homo sapiens). Kind of data set: Inhibition of CDK2/cyclin A at 1 uM by scintillation proximity assay. The format is protein-complex assay.
The nature of data set [16]: Inhibition of AMPK at 10 uM by scintillation proximity assay. The method in brief:
as §1

The nature of data set [17]: Inhibition of PHK at 10 uM by scintillation proximity assay. The method in brief: as §1
Data set [18] in a line: Plasma concentration in FV/B mouse at 2 mg/kg, sc after 1 hr. Format: ADME, organism-based. Also on record: dose 2 mg/kg, route subcutaneous.
Data set [19] in a line: Plasma concentration in MDR1A/1B knockout mouse at 2 mg/kg, sc after 1 hr. The format is ADME, organism-based. Also on record: dose 2 mg/kg, route subcutaneous.
The nature of data set [20]: Drug level in FV/B mouse brain at 2 mg/kg, sc after 1 hr. Format: ADME, organism-based. Details: dose 2 mg/kg, route subcutaneous. The conditions noted are these: read-out: Drug uptake.
A short description of data set [21]: Drug level in MDR1A/1B knockout mouse brain at 2 mg/kg, sc after 1 hr. Format: ADME, organism-based. Details: dose 2 mg/kg, route subcutaneous. The conditions noted are these: read-out: Drug uptake.
A short description of data set [22]: Ratio of drug level from brain to plasma in FV/B mouse at 2 mg/kg, sc after 1 hr.
Data set [23] can be described thus: Ratio of drug level from brain to plasma in MDR1A/1B knockout mouse at 2 mg/kg, sc after 1 hr.
Data set [24] is described as follows: Selectivity ratio, IC50 for human CDK5/p25 by whole cell assay over IC50 for CDK5/p25.

T1 sequence (Q00535 whole entry): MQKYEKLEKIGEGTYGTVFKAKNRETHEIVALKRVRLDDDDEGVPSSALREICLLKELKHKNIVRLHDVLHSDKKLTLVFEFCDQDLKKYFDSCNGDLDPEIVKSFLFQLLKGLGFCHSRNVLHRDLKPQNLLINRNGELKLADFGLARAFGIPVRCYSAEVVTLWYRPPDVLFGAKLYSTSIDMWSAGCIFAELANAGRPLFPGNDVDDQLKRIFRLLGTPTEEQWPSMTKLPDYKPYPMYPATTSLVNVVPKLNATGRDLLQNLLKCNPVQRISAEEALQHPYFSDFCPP
T1 sequence (Q15078 whole entry, further chain): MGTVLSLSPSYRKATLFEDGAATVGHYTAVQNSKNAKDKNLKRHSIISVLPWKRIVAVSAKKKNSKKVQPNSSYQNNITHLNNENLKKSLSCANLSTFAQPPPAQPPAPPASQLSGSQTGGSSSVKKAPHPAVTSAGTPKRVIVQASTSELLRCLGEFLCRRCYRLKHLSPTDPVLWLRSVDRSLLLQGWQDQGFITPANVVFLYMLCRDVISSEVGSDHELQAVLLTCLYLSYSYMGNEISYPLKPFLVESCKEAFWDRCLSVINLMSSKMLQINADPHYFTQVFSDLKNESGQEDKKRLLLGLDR
Chain of Dual specificity protein kinase CLK1 (Homo sapiens) (P49759 whole entry, looked up): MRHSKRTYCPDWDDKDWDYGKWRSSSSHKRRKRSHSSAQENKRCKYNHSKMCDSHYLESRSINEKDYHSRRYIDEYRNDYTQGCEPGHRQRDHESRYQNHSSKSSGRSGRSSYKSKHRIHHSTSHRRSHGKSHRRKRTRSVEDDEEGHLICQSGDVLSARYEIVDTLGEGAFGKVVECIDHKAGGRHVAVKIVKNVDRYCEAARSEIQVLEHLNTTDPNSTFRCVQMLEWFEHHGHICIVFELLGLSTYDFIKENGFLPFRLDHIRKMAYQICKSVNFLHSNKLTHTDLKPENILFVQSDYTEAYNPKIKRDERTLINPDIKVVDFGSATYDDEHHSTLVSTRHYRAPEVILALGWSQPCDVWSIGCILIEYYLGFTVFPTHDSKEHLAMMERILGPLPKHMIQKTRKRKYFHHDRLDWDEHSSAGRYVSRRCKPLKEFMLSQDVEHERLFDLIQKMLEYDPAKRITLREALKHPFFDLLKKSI
Chain of Casein kinase I isoform delta (Homo sapiens) (P48730 whole entry, looked up, canonical isoform): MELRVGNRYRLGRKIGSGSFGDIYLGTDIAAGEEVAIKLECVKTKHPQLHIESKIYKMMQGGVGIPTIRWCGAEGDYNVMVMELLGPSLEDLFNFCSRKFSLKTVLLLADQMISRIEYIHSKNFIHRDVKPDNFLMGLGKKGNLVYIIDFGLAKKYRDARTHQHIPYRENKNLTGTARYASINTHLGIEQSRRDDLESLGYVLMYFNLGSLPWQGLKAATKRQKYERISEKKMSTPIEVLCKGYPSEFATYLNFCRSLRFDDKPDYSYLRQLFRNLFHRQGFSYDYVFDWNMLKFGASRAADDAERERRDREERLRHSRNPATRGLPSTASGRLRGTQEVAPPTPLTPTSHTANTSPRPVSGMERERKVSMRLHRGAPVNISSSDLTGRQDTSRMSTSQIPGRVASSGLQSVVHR

The compound `O=C(Cc1ccccc1)Nc1cn(C2CCC2)cn1` gave an IC50 in data set [1] of 500 nM.

For `O=C(Cc1ccccc1)Nc1ncc(C2CCC2)s1`, in data set [1], the IC50 was 64 nM. Moreover, the Ratio IC50 in data set [2] turned out to be 1.5.

As for `COc1ccc(CC(=O)Nc2cn([C@H]3C[C@@H](C(=O)OC)C3)cn2)cc1`, the IC50 in [1] amounted to 145 nM. Moreover, the Ratio IC50 in data set [2] amounted to 0.7.

For the compound `O=C(Cc1cccc2ccccc12)Nc1cn([C@H]2C[C@@H](NC(=O)c3ccccn3)C2)cn1`, the IC50 stood at 14 nM in [1] and 1300 nM in [3]. Further, the Papp B→A in data set [4] worked out at 21 ×10⁻⁶ cm/s. Moreover, in data set [5], the Papp A→B was 26 ×10⁻⁶ cm/s. The Ratio IC50 in data set [2] worked out at 20.

Consider `COc1ccc(CC(=O)Nc2cn(Cc3ccccc3)cn2)cc1`, for which 8640 nM corresponded to half-maximal inhibition in [1] (IC50).

For the compound `CC(=O)N[C@H]1C[C@@H](n2cnc(NC(=O)Cc3cccc4ccccc34)c2)C1`, the IC50 was 8 nM in [1] and more than 30000 nM in [3]. In addition, the Papp B→A in [4] worked out at 17.5 ×10⁻⁶ cm/s. The Papp A→B in data set [5] came out at 1.5 ×10⁻⁶ cm/s. Moreover, the Ratio IC50 in data set [2] worked out at 17.

In data set [1], `COc1ccc(CC(=O)Nc2cn([C@H]3C[C@@H](NS(C)(=O)=O)C3)cn2)cc1` registered an IC50 of 178 nM. In addition, the Ratio IC50 in [2] was 6.

In the case of `COc1ccc(CC(=O)Nc2cn([C@H]3C[C@@H](NC(C)=O)C3)cn2)cc1`, the IC50 in data set [1] stood at 9 nM. The inhibition in data set [6] amounted to 100%; in data set [7], 92%; in data set [8], 55%; in data set [9], 94%; in [10], 89%; in [11] it was 47%. In addition, the inhibition came out at 39% in data set [12], 7% in data set [13], 101% in data set [14] and 94% in [15]. The Ratio IC50 in [2] came to 7.

`COc1ccc(CC(=O)Nc2cn(C3CC3)cn2)cc1` returned an IC50 in data set [1] of 814 nM.

For `COc1ccc(CC(=O)Nc2cn(C3CCC3)cn2)cc1`, the half-maximal inhibitory concentration (IC50) in data set [1] was determined as 145 nM. Moreover, the inhibition in data set [6] was 34%; in data set [16], 48%; in [17], 32%.

Regarding `COc1ccc(CC(=O)Nc2cn([C@H]3C[C@H](C(=O)OC)C3)cn2)cc1`, the IC50 in data set [1] came to 4380 nM. Also, the Ratio IC50 in [2] is 0.2.

Compound `COc1ccc(CC(=O)Nc2cn([C@H]3C[C@H](O)C3)cn2)cc1` displayed an IC50 in data set [1] of 1090 nM. In addition, the Ratio IC50 in [2] was determined as 0.7.

Turning to `Cc1cccc(C(=O)N[C@H]2C[C@@H](n3cnc(NC(=O)Cc4cccc5ccccc45)c3)C2)n1`, the results for the IC50 in data set [1] and in data set [3] were 6 nM and 230 nM, respectively. In addition, the concentration at 1 h is 280 ng/mL in data set [18], 336 ng/mL in data set [19], 34 ng/g in [20] and 383 ng/g in [21]. In addition, the Kp at 1 h in [22] was 0.12; in data set [23], 1.1.

In [1], `COc1ccc(CC(=O)Nc2cn([C@H]3C[C@@H](O)C3)cn2)cc1` gave an IC50 of 95 nM. The Ratio IC50 in data set [2] turned out to be 0.7.

The compound `NC(=O)[C@H]1C[C@@H](n2cnc(NC(=O)Cc3cccc4ccccc34)c2)C1` registered an IC50 in data set [1] of 391 nM. Moreover, the Ratio IC50 in data set [2] is 2.

For the compound `O=C(Cc1cccc2ccccc12)Nc1cn([C@H]2C[C@@H](NC(=O)c3cccc(Cl)n3)C2)cn1`, the IC50 is 6 nM in data set [1] and 673 nM in data set [3]. The results for the Ratio IC50 in data set [2] and in data set [24] were 34 and 100, respectively.

In data set [1], `O=C(Cc1cccc2ccccc12)Nc1cn([C@H]2C[C@@H](NC(=O)c3ccncc3)C2)cn1` had an IC50 of 28 nM. Also, in [2], the Ratio IC50 turned out to be 11.

In the case of `CC(=O)N(C)[C@H]1C[C@@H](n2cnc(NC(=O)Cc3cccc4ccccc34)c2)C1`, the IC50 in [1] worked out at 107 nM. Also, the Ratio IC50 in data set [2] was 15.

As to `COc1ccc(CC(=O)Nc2cn(C3CCCC3)cn2)cc1`, in [1], half-maximal inhibition (IC50) was put at 154 nM.

In [1], `O=C(Cc1cccc2ccccc12)Nc1cn(C2CCC2)cn1` came in with an IC50 of 46 nM.

Compound `COc1ccc(CC(=O)Nc2cn(C3CCCCC3)cn2)cc1` came in with an IC50 in [1] of 748 nM.

Turning to `O=C(Cc1cccc2ccccc12)Nc1cn([C@H]2C[C@@H](NC(=O)c3cccnc3)C2)cn1`, the IC50 is 46 nM in [1] and more than 30000 nM in [3]. For the same compound, the Ratio IC50 in data set [2] came out at 15.

In the case of `COc1ccc(CC(=O)Nc2cn(C(C)C)cn2)cc1`, in [1], inhibition was half-maximal at 425 nM (IC50).

`COc1ccc(CC(=O)Nc2cn(C)cn2)cc1` returned an IC50 in [1] of more than 10000 nM.
